Assay results of several laboratories.
Target: Serine/threonine-protein kinase Nek4 (NEK4, Homo sapiens, UniProt P51957)

| SMILES | read-out | action | method | concentration | measurement | result |
| --- | --- | --- | --- | --- | --- | --- |
| CC(C)(C)c1nc2c(s1)c1nc(N)ncc1c1ccc(NS(=O)(=O)c3c(F)cccc3F)c(F)c12 | enzyme activity | inhibitor | radiometric | 1 µM | remaining activity | 96% |
| Nc1ncnc2occ(-c3ccc(NC(=O)Nc4cc(C(F)(F)F)ccc4F)cc3)c12 | cell-free assay | inhibitor |  | 20 µM | remaining signal | 2.8% |
| O=C1NC(=O)c2cc(Nc3ccc(F)cc3)c(Nc3ccc(F)cc3)cc21 | cell-free assay |  |  | 0.5 µM | remaining signal | 107% |
| COc1cc2ncnc(Nc3ccc(Oc4ccccc4)c(C)c3C)c2cc1OC | enzyme activity | inhibitor |  | 1 µM | inhibition | 2% |
| O=C(Nc1cnc(Oc2ccc(F)cc2)nc1)N1CCc2ncccc2[C@@H]1c1ccc(F)cc1 | cell-free assay |  | competition with immobilised ligand | 1 µM | remaining binding | 79% |
| COc1cccc2c(NCc3ccccc3)nc(-n3c(N)nc4ccccc43)nc12 | target engagement in cells | inhibitor | chemoproteomics | 20 mM | inhibition | -7.4% |
| Cc1c(NC(=O)c2cc(C(N)=O)nc3cc(F)ccc23)c(C(F)(F)F)nn1Cc1ccc(C#N)cc1 | cell-free assay |  | competition with immobilised ligand | 1 µM | remaining binding | 92% |
| CN1CC(Oc2cnc(C#N)cc2-c2ccn3nc(NC(=O)C4CC4)cc3c2)C1 | enzyme activity | inhibitor |  | 1 µM | inhibition | 2% |
| CS(=O)(=O)N1CCCC(NC(=O)[C@H](CCC2CCCCC2)NC(=O)c2ccc(CNC(=O)c3cnc4ccccn34)cc2)C1 (stereo partly drawn) | cell-free assay |  | competition with immobilised ligand | 0.1 µM | remaining binding | 100% |
| CC/C(=N\NC(=O)NCc1cccc(O)c1)c1ccc(O)c(C)c1O | enzyme activity | inhibitor |  | 0.1 µM | inhibition | -1.9% |
| CN(C)C1CCN(CC#Cc2nn(C3CCCC3)c3nc(NCc4ccccc4)ncc23)C1 (stereo not drawn) | enzyme activity | inhibitor | FRET | 1 µM | inhibition | 8% |
| O=C1Nc2ccc(Cl)cc2C1=Cc1cc(Cl)c(O)c(Cl)c1 | cell-free assay |  |  | 0.5 µM | remaining signal | 88.2% |
| COc1ccc2c(c1)O[C@@H](c1ccc(OC)c(OC)c1)C[C@H]2NC(=O)C1(c2ccc3c(c2)OC(F)(F)O3)CC1 | cell-free assay |  | competition with immobilised ligand | 1 µM | remaining binding | 75% |
| Cc1sc(C(=O)NC2COC2)cc1-n1cc(NC(=O)Nc2c(F)cccc2Cl)cn1 | enzyme activity | inhibitor |  | 10 µM | remaining activity | 75.5% |
| CC(=O)N1CCC(c2ccc(C(=O)NC3=NCCN3)cc2C(F)(F)F)CC1 | cell-free assay |  | competition with immobilised ligand | 1 µM | remaining binding | 100% |
| CCCCNc1ncc2c(-c3ccc(F)cc3)nn(C[C@H]3CC[C@H](N)CC3)c2n1 | target engagement in cells | inhibitor | chemoproteomics | 20 mM | inhibition | -16.7% |
| CCCOc1ccc([C@H]2[C@H](C(=O)O)[C@@H](c3ccc4c(c3)OCO4)CN2CC(=O)Nc2c(CC)cccc2CC)cc1 | cell-free assay |  | competition with immobilised ligand | 1 µM | remaining binding | 71% |
| COc1cc(Cl)c(C(=O)N[C@@H](CN[C@H]2CC[C@@H](N)CC2)Cc2ccc(C#N)cc2)cc1-c1ccc(CN[C@H](C)c2ccc(C)cc2)o1 | enzyme activity | inhibitor |  | 1 µM | remaining activity | 106% |
